Experiments:
[1] = biological target: Albumin (Bos taurus, UniProt P02769); test: Binding affinity to bovine serum albumin assessed as hyperchromicity in absorption spectra up to 20 uM after 5 mins by UV-visible spectroscopic analysis relative to control; format: ADME; details: cattle, isolated protein
Procedure, shortened: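 UV-visible absorption titration of 10 µM BSA in 0.1 M phosphate buffer pH 7.4 with increasing compound, 0–20 µM. Compounds diluted from DMSO stocks into buffer. Spectra recorded 200–800 nm in a 1 cm quartz cell at 300 K after 5 min equilibration. The BSA band is at 279 nm; changes are compared with BSA alone.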

[2] = Growth inhibition of human UO31 cells assessed as cell growth at 10 uM incubated for 48 hrs by sulforhodamine B assay; format: functional; details: UO-31, 48 h, read-out: Activity
[3] = Growth inhibition of human DU145 cells assessed as cell growth at 10^-7 M incubated for 48 hrs by sulforhodamine B assay; format: functional; details: DU-145, 48 h, read-out: Activity
Procedure, shortened: (§1)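 Cells seeded at 5,000–40,000/well according to doubling time and preincubated 24 h at 37 °C, 5% CO2. Time-zero plates were TCA-fixed. DMSO concentrate was diluted in medium with 50 µg/ml gentamicin to give five concentrations (10-fold or ½ log steps), then exposed 48 h. Cells were TCA-fixed, stained with 0.4% SRB and read at 515 nm. Percent growth was taken against time-zero and control; GI50, TGI and LC50 derived.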

[4] = test system: MDA-MB-435; test: Growth inhibition of human MDA-MB-435 cells assessed as cell growth at 10^-6 M incubated for 48 hrs by sulforhodamine B assay; format: functional; details: MDA-MB-435, 48 h, read-out: Activity
[5] = Growth inhibition of human BT549 cells assessed as cell growth at 10^-8 M incubated for 48 hrs by sulforhodamine B assay; format: functional; details: BT-549, 48 h, read-out: Activity
Procedure, shortened: (§2)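 Five-dose assay: five concentrations from 10-fold or ½-log serial dilutions. Cells are plated at 5,000–40,000 per well according to doubling time, grown 24 h, then exposed 48 h at 37 °C, 5% CO₂. Fixed with cold 50% TCA (final addition) for 60 min at 4 °C and stained with 0.4% SRB in 1% acetic acid. Bound dye is solubilized in 10 mM Tris base and read at 515 nm. GI₅₀ is where [(Ti−Tz)/(C−Tz)]×100 = 50, with a time-zero plate as Tz.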

[6] = test system: NCI-H522; test: Growth inhibition of human NCI-H522 cells assessed as cell growth at 10^-8 M incubated for 48 hrs by sulforhodamine B assay; format: functional; details: NCI-H522, 48 h, read-out: Activity
[7] = Growth inhibition of human SF539 cells assessed as cell growth at 10^-8 M incubated for 48 hrs by sulforhodamine B assay; format: functional; details: SF-539, 48 h, read-out: Activity
[8] = Growth inhibition of human SF539 cells assessed as cell growth at 10 uM incubated for 48 hrs by sulforhodamine B assay; format: functional; details: SF-539, 48 h, read-out: Activity
[9] = test system: SK-MEL-28; test: Growth inhibition of human SK-MEL-28 cells assessed as cell growth at 10^-4 M incubated for 48 hrs by sulforhodamine B assay; format: functional; details: SK-MEL-28, 48 h, read-out: Activity
[10] = Growth inhibition of human BT549 cells assessed as cell growth at 10^-5 M incubated for 48 hrs by sulforhodamine B assay; format: functional; details: BT-549, 48 h, read-out: Activity; procedure, shortened: as §2
[11] = test system: NCI-H322M; test: Growth inhibition of human NCI-H322M cells assessed as cell growth at 10^-6 M incubated for 48 hrs by sulforhodamine B assay; format: functional; details: read-out: Activity
[12] = Growth inhibition of human HCT15 cells assessed as cell growth at 10^-7 M incubated for 48 hrs by sulforhodamine B assay; format: functional; details: HCT-15, 48 h, read-out: Activity; procedure, shortened: as §1
[13] = test system: NCI-H23; test: Growth inhibition of human NCI-H23 cells assessed as cell growth at 10^-8 M incubated for 48 hrs by sulforhodamine B assay; format: functional; details: NCI-H23, 48 h, read-out: Activity
[14] = test system: NCI-H23; test: Growth inhibition of human NCI-H23 cells assessed as cell growth at 10^-4 M incubated for 48 hrs by sulforhodamine B assay; format: functional; details: NCI-H23, 48 h, read-out: Activity
[15] = Growth inhibition of human SNB19 cells assessed as cell growth at 10^-8 M incubated for 48 hrs by sulforhodamine B assay; format: functional; details: SNB-19, 48 h, read-out: Activity
[16] = test system: KM12; test: Growth inhibition of human KM12 cells assessed as cell growth at 10 uM incubated for 48 hrs by sulforhodamine B assay; format: functional; details: KM12, 48 h, read-out: Activity
[17] = Growth inhibition of human OVCAR3 cells assessed as cell growth at 10^-6 M incubated for 48 hrs by sulforhodamine B assay; format: functional; details: OVCAR-3, 48 h, read-out: Activity
[18] = test system: 786-0; test: Growth inhibition of human 786-0 cells assessed as cell growth at 10^-6 M incubated for 48 hrs by sulforhodamine B assay; format: functional; details: 786-0, 48 h, read-out: Activity; procedure, shortened: as §2
[19] = Growth inhibition of human OVCAR4 cells assessed as cell growth at 10^-5 M incubated for 48 hrs by sulforhodamine B assay; format: functional; details: OVCAR-4, 48 h, read-out: Activity
[20] = test system: MDA-MB-231; test: Growth inhibition of human MDA-MB-231 cells assessed as cell growth at 10^-5 M incubated for 48 hrs by sulforhodamine B assay; format: functional; details: MDA-MB-231, 48 h, read-out: Activity
[21] = Growth inhibition of human SF295 cells assessed as cell growth at 10^-7 M incubated for 48 hrs by sulforhodamine B assay; format: functional; details: SF-295, 48 h, read-out: Activity
[22] = Growth inhibition of human OVCAR8 cells assessed as cell growth at 10^-7 M incubated for 48 hrs by sulforhodamine B assay; format: functional; details: OVCAR-8, 48 h, read-out: Activity
[23] = test system: MCF7; test: Growth inhibition of human MCF7 cells assessed as cell growth at 10^-6 M incubated for 48 hrs by sulforhodamine B assay; format: functional; details: MCF7, 48 h, read-out: Activity
[24] = Growth inhibition of human COLO205 cells assessed as cell growth at 10 uM incubated for 48 hrs by sulforhodamine B assay; format: functional; details: COLO 205, 48 h, read-out: Activity
Procedure, shortened: (§3)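 Primary screen at one dose (10 µM) across 60 human cancer cell lines. Readout was growth percent relative to untreated control and time-zero.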

[25] = test system: A498; test: Growth inhibition of human A498 cells assessed as cell growth at 10^-4 M incubated for 48 hrs by sulforhodamine B assay; format: functional; details: A498, 48 h, read-out: Activity; procedure, shortened: as §2
[26] = test system: NCI-H226; test: Growth inhibition of human NCI-H226 cells assessed as cell growth at 10^-8 M incubated for 48 hrs by sulforhodamine B assay; format: functional; details: NCI-H226, 48 h, read-out: Activity
[27] = Growth inhibition of human PC3 cells assessed as cell growth at 10^-4 M incubated for 48 hrs by sulforhodamine B assay; format: functional; details: PC-3, 48 h, read-out: Activity
[28] = Growth inhibition of human Caki1 cells assessed as cell growth at 10 uM incubated for 48 hrs by sulforhodamine B assay; format: functional; details: CAKI-1, 48 h, read-out: Activity; procedure, shortened: as §3

Chain of Albumin (P02769 whole entry): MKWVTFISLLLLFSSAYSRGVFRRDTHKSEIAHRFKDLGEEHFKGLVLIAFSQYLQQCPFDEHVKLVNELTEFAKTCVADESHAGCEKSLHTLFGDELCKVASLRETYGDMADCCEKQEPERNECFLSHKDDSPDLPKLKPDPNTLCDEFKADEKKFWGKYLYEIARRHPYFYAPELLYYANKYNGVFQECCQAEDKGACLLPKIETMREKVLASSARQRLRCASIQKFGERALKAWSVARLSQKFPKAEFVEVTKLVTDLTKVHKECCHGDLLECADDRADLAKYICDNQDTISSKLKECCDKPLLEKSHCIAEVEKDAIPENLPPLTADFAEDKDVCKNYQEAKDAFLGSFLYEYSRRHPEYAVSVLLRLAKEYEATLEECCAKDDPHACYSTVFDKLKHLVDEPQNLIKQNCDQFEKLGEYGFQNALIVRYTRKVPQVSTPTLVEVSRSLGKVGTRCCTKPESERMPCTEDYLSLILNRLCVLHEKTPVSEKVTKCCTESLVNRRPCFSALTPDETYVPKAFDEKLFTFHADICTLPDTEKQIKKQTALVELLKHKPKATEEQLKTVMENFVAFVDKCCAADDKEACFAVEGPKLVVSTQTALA

Structure (SMILES)	Activity [1]	growth at 10 µM [2]	growth at 0.1 µM [3]	growth at 1 µM [4]	growth at 0.01 µM [5]	growth at 0.01 µM [6]	growth at 0.01 µM [7]	growth at 10 µM [8]	growth at 100 µM [9]	growth at 10 µM [10]	growth at 1 µM [11]	growth at 0.1 µM [12]	growth at 0.01 µM [13]	growth at 100 µM [14]	growth at 0.01 µM [15]	growth at 10 µM [16]	growth at 1 µM [17]	growth at 1 µM [18]	growth at 10 µM [19]	growth at 10 µM [20]	other results
c1ccc(-c2nc(Nc3ccc(-c4nc5ccccc5[nH]4)cc3)nc(N3CCOCC3)n2)cc1	72.27%	-60.6%	95%	96%	99%	100%	98%	-76.8%	-72%	-69%	86%	92%	95%	-51%	98%	-76.6%	81%	9%	-97%	-53%	growth at 0.1 µM [21]: 101%; growth at 0.1 µM [22]: 104%; growth at 1 µM [23]: 47%; growth at 10 µM [24]: -68.8%; growth at 100 µM [25]: -100%; growth at 0.01 µM [26]: 107%; growth at 100 µM [27]: -82%; growth at 10 µM [28]: -89.4%
Fc1ccc(-c2nc(Nc3ccc(-c4nc5ccccc5[nH]4)cc3)nc(N3CCOCC3)n2)cc1	86.8%	-43.5%	100%	95%	94%	96%	98%	0.31%	-36%	-53%	93%	98%	94%	-15%	102%	12.4%	89%	73%	3%	-35%	growth at 0.1 µM [21]: 94%; growth at 0.1 µM [22]: 104%; growth at 1 µM [23]: 85%; growth at 10 µM [24]: -43.7%; growth at 100 µM [25]: -96%; growth at 0.01 µM [26]: 100%; growth at 100 µM [27]: -6%; growth at 10 µM [28]: -56.6%
Clc1ccc(-c2nc(Nc3ccc(-c4nc5ccccc5[nH]4)cc3)nc(N3CCOCC3)n2)cc1	97.67%	-87.6%	96%	36%	96%	100%	98%	-92.7%	-24%	-66%	2%	91%	97%	-27%	102%	-91.3%	15%	-78%	-86%	-76%	growth at 0.1 µM [21]: 91%; growth at 0.1 µM [22]: 103%; growth at 1 µM [23]: -39%; growth at 10 µM [24]: -68.4%; growth at 100 µM [25]: -48%; growth at 0.01 µM [26]: 101%; growth at 100 µM [27]: -45%; growth at 10 µM [28]: -93.6%
c1ccc2[nH]c(-c3ccc(Nc4nc(N5CCCCC5)nc(N5CCOCC5)n4)cc3)nc2c1	72.31%	-37.8%	104%	95%	94%	89%	99%	7.95%	-54%	-35%	93%	92%	98%	-26%	101%	14.3%	96%	79%	22%	-13%	growth at 0.1 µM [21]: 94%; growth at 0.1 µM [22]: 96%; growth at 1 µM [23]: 87%; growth at 10 µM [24]: -61.3%; growth at 100 µM [25]: -90%; growth at 0.01 µM [26]: 84%; growth at 100 µM [27]: -19%; growth at 10 µM [28]: -46.9%

— ChEMBL document CHEMBL3808334, “Synthesis and in vitro evaluation of novel triazine analogues as anticancer agents and their interaction studies with bovine serum albumin” (Eur J Med Chem, 2016)
